Source: the EternaBench riboswitch data

Test system: MS2 coat protein
Assay: apparent Kd, MS2 coat protein; higher = weaker binding; RNA-MaP array; FMN 200 µM where present
Procedure, shortened: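 SNAP-549-labelled MS2 coat protein, doubled from 0.7 or 1.5 nM to 3 µM, was titrated over designs transcribed by stalled E. coli RNA polymerase on Illumina sequencing-chip clusters. Titrations were run without and then with constant ligand in 100 mM Tris-HCl pH 7.5, 80 mM KCl, 4 mM MgCl2, BSA, DTT, yeast tRNA and Tween-20. The apparent Kd is the median of filtered per-cluster fits to green signal normalised to red-channel RNA signal and control-cluster median Fmax.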

[1] = designed as: OFF switch for flavin mononucleotide, no ligand
[2] = ligand present: flavin mononucleotide, designed as: OFF switch for flavin mononucleotide
[3] = designed as: ON switch for flavin mononucleotide, no ligand
[4] = ligand present: flavin mononucleotide, designed as: ON switch for flavin mononucleotide

GGCUAGUCAGGAUAUACGAACAUGUCAAAAGACGUGAAGGGACAUGAGGAUCACCCAUGUAGAAGGGACUAGCC
apparent Kd [1]: 22.8 nM | apparent Kd [2]: 182 nM

GGCGACCUAGGAUAUACAUGAGGAUCACCCAUGUUUAUCUAAUAGAUGAAGACGGGUUGUAGAAGGAGGAAAAU
apparent Kd [1]: 15.6 nM | apparent Kd [2]: 19.4 nM

GCGUACAUAUCAGGAUAUCAUAUAAUUGUUUAUCUCAGUGUAUACAUGAGGAUCACCCAUGUUCUUGAGAAGGGAUAUGUACGC
apparent Kd [1]: 8.24 nM | apparent Kd [2]: 8.68 nM

AAGGGACAUGAGGAUCACCCAUGUGAGGAUAUGCUAUGGAAAAUAAAAAAUAAACAUAGCAGAAGGCAUAAAAA
apparent Kd [1]: 64.9 nM | apparent Kd [2]: 97 nM

AACAGUACAGGAUAUACAUGAGGAUCACCCAUGUGAGAAUUUAGCAGCGUACCACACAGUAGAAGGGUAAUGGA
apparent Kd [1]: 28.2 nM | apparent Kd [2]: 25.5 nM

AAAUUGCUAGAGGAUAUCGGAUAGGAUCUAUUACGAGAAGGUUGGACAUGAGGAUCACCCAUGUUCUGUUGGGA
apparent Kd [1]: 23.8 nM | apparent Kd [2]: 23.5 nM

GUGGUCAGACAUGAGGAUCACCCAUGUGGAAUAAAUAAGGUUUAGGAUAUGGAAUAUAGGAUAUACCAGAAGGGAGGGUUGGUG
apparent Kd [3]: 142 nM | apparent Kd [4]: 146 nM

UUAUGGAGGUAGGAUAUCAUGACGUCUUAGUUGUGAGAAGGGCUUACAUGAGGAUCACCCAUGUGGUGUUUUUG
apparent Kd [1]: 584 nM | apparent Kd [2]: 192 nM

UGUCGGAGCAGAGGAUAUACAUGAGGAUCACCCAUGUAAUAAAGUGAAGCCUGGAAACAGGCAAUGUAGAAGGUUGCUCCGACA
apparent Kd [1]: 7.2 nM | apparent Kd [2]: 31.5 nM

AAUUAGGUCACAGGAUAUACAACAACCAAUGCUGUAGAAGGGUGACACAUACUUAGCUGACAUGAGGAUCACCCAUGUAACCAC
apparent Kd [3]: 31.4 nM | apparent Kd [4]: 8.87 nM

AAUCCACAUGAGGAUCACCCAUGUGAGGAUAUCGUGCAGAAAAAAAAAAAAAACUGCACGAGAAGGCACAUGGA
apparent Kd [1]: 160 nM | apparent Kd [2]: 69.1 nM

UGGGACGUGGGAGGAUAUCGGCCUGUAACAGUACGAGAAGGCCCAGUCCAAUAACAGACGGACAUGAGGAUCACCCAUGUCUCA
apparent Kd [3]: 43.2 nM | apparent Kd [4]: 14.3 nM

GUAGCAUACCGAGGAUAUUCACAUAAUAAAUAAACAUGAGGAUCACCCAUGUGGCGAAAGCCUAGGGAGAAGGCGGAAUGCUAC
apparent Kd [3]: 76 nM | apparent Kd [4]: 18.7 nM

AGAUCGACUGUGAGGAUAUUGACCGGACGACCCAUCGAGAAGGCACAUGAGGAUCACCCAUGUGAGUCGGUUUA
apparent Kd [1]: 15.5 nM | apparent Kd [2]: 17 nM

GGAUGGGACAGAGGAUAUACGUGCUAGAGAUACUAGCAAAAUUUCCUCACAUGAGGAUCACCCAUGUAGAAGGCUGUCCUAUCG
apparent Kd [1]: 15.2 nM | apparent Kd [2]: 513 nM

UGGUACAUGGGAGGAUAUGGGUUGAUAACAUGAGGAUCACCCAUGUUAAAUAUGCCUAGUGGCAACUAGAAGGCCCAUGUACCU
apparent Kd [3]: 317 nM | apparent Kd [4]: 51 nM

GAGGAACAUGAGGAUCACCCAUGUGAGGAUAUGCAUAGUGAGCUAGUAGACGUUUAUUGCAGAAGGUACACUGA
apparent Kd [1]: 31.4 nM | apparent Kd [2]: 23.6 nM

GUGAGGUAAGGAUAUAGUAGUGAAGGUAAGAUAUGAGAAUGCUAGAAGGUACAUGAGGAUCACCCAUGUUCGGG
apparent Kd [1]: 117 nM | apparent Kd [2]: 116 nM

UUUGUUUAUGUGAGGAUAUACUGUUUGUAUUGAUUGUAGAAGGUACAUGAGGAUCACCCAUGUUUUGUAUUUAU
apparent Kd [1]: 18.8 nM | apparent Kd [2]: 19.4 nM

AAGAUGCGGGUAGGAUAUGGAAAUUAAUAAAGACCAGAAGGACUGGUCACACAACAUGAGGAUCACCCAUGUGUGUGUUGUGAA
apparent Kd [1]: 11.9 nM | apparent Kd [2]: 10.4 nM

AUCAGCUCGUCAGGAUAUACAUCACUGCUUCGGCAGUGUAUUAAGAUUACAUGAGGAUCACCCAUGUAGAAGGGACGAGCUGAU
apparent Kd [1]: 17.2 nM | apparent Kd [2]: 20.8 nM

CGAUUUACUGAGGAUAUUGCAUCACCCGACUGAUAAGAAGGCAGAACAUGAGGAUCACCCAUGUGGGUACUCAC
apparent Kd [1]: 80.5 nM | apparent Kd [2]: 91.1 nM

GUUGCUUUCCGAGGAUAUUCUGGGCGUGGUUAUACAUGAGGAUCACCCAUGUGGCGGUUGCCUAGGGAGAAGGCGGGCUGCUUC
apparent Kd [3]: 20.3 nM | apparent Kd [4]: 17.9 nM

CCUCGGUAGACAGGAUAUCCUUACAUGAGGAUCACCCAUGUAGCAAGACAUGGAGAAGGGUCACUGUGGGUAAAAGCGCAUAUC
apparent Kd [3]: 225 nM | apparent Kd [4]: 14 nM

GCGAAUAAGUGAGGAUAUACAUAAUUUAUAACUGUAGAAGGCACAAACCUCAAGACAUGAGGAUCACCCAUGUGAAAUAUCGCU
apparent Kd [1]: 31 nM | apparent Kd [2]: 81.8 nM

AAAGGACGAGGAUAUACAUGAGGAUCACCCAUGUAAAAAGCGUAGCAAAAGUGCUUAUGUAGAAGGCGUCCAAA
apparent Kd [1]: 21.9 nM | apparent Kd [2]: 59.2 nM

GGACACCGAUCAGGAUAUACACGGCAUUCCAGAAACAUGAGGAUCACCCAUGUAGAAGGGAUCUGCGUCCUAAACAUAUCCAUU
apparent Kd [1]: 5.12 nM | apparent Kd [2]: 9.28 nM

GGUACUCAAAGAGUACAAGAAAGAACAUGAGGAUCACCCAUGUAGGAUAUGCUACUCAAAGAGUAGCAGAAGGACAUGUGCAGC
apparent Kd [1]: 30.6 nM | apparent Kd [2]: 103 nM

AGAAUGGGCGAGAAGGGAGUACAUGAGGAUCACCCAUGUGGUUCAUGGUGCUCAGGAUAUCGAUAGACCAAGGAGAGCCUUUGG
apparent Kd [1]: 21.9 nM | apparent Kd [2]: 185 nM

GUCAGCUCGUGAGGAUAUACAACACUGCUUCGGCAGUGUAUUACGAUCACAUGAGGAUCACCCAUGUAGAAGGCACGAGCUGAU
apparent Kd [1]: 15.2 nM | apparent Kd [2]: 307 nM

CAAAACAUCUCCGUGUUUGUCGAACAUGAGGAUCACCCAUGUAGAAGGCAUCGCGCGACGCGGGAUGAGGAUAUACGCUGGAUG
apparent Kd [1]: 6.18 nM | apparent Kd [2]: 15.3 nM

GCUAGUAUUGCAGGAUAUUGAGAAUAAUUAUGGCAAGAAGGGCAUAACAUGAGGAUCACCCAUGUAUUCCUUAGUGAUACUAGC
apparent Kd [1]: 9.07 nM | apparent Kd [2]: 8.33 nM

UAGUGAUUGCAAGGAUAUGCUUAUGUUUAAUUUUAUUUAUUAUCUAACAUGAGGAUCACCCAUGUGCAGAAGGUGCUUGAUUUG
apparent Kd [3]: 63.4 nM | apparent Kd [4]: 53.4 nM

UCUGCCGCCGUGAGGAUAUGCCCGCGCGCCCGCGGGCAGAAGGCACAUGAGGAUCACCCAUGUCCCGCGGUUUU
apparent Kd [1]: 16.3 nM | apparent Kd [2]: 37.3 nM

UCUACGUAAAUUCAUCAAUACAGAAAGGAUAUGAAAUACAUGAGGAUCACCCAUGUGCAUGGGAAUUAGAAGGUUCAAUUAACU
apparent Kd [1]: 202 nM | apparent Kd [2]: 104 nM

GGCUCAUUGACAUUAAUGUGCAGACAGGAUAUCCACCGCGGUUCCUACAUGAGGAUCACCCAUGUGGAGAAGGGUCGCUAAUGG
apparent Kd [1]: 16.1 nM | apparent Kd [2]: 43.6 nM

AAUAUGAGCUGGAAUAACCUAGAAACAUGAGGAUCACCCAUGUAGGAUAUCAGCACGAUAAGUGCUGAGAAGGACAACCAGCUC
apparent Kd [1]: 14.3 nM | apparent Kd [2]: 15.2 nM

AAUCUAAUCCUUAAACAUGAGGAUCACCCAUGUAUUGGCAAGUAGGAUAUCGAUAAAUAUUUCAACGAGAAGGACUAUACAAAA
apparent Kd [1]: 21.7 nM | apparent Kd [2]: 31.7 nM

GUAAAGUGAGGAUAUGGUAAAUUAAUUAUUAAUUAAUUAAUCCAGAAGGCACAUGAGGAUCACCCAUGUAUAUG
apparent Kd [1]: 38.2 nM | apparent Kd [2]: 61.3 nM

GUAUAUAUGUGGUACAUGAGGAUCACCCAUGUGUCUUUACAUGAGGAUAUGGAUUCUAAUUGGAUCCAGAAGGCAUGUAUAUAC
apparent Kd [3]: 33 nM | apparent Kd [4]: 23.7 nM

AGAAAACAUGAGGAUCACCCAUGUCAAGCUAAUCAAGGAUAUGGGUCGGGAAAUCCCGCACCAGAAGGUGAAAUGC
apparent Kd [3]: 123 nM | apparent Kd [4]: 24.5 nM

CGUAUAUGGGAGAAGGCAUGUCCCAAAGGGCUAUGAGGAUAUCCUAAGUGUACGCUUUGCGACAUGAGGAUCACCCAUGUAGCA
apparent Kd [3]: 10.5 nM | apparent Kd [4]: 6.36 nM

GGAAUACAUGAGGAUCACCCAUGUAAGGAUAUGCUGAUUAACACGGAAUAAUUAUGCAGCAGAAGGUACAAAGG
apparent Kd [1]: 113 nM | apparent Kd [2]: 91.1 nM

AAAAAGUGAGGAUAUGCUGCUCGUCACUUGCGUGAUGAGUAGCAGAAGGCACAUGAGGAUCACCCAUGUGGGAA
apparent Kd [1]: 82.6 nM | apparent Kd [2]: 170 nM

AAAUCGCAAGGAUAUCGUCAGUCUGACAUGAGGAUCACCCAUGUUAUCUUGGUAUCAGAGCGAGAAGGUGCAAAGU
apparent Kd [1]: 13 nM | apparent Kd [2]: 13.9 nM

ACUUGCUUGCAGAAGGGUGACAUGAGGAUCACCCAUGUAGCGGGCCGGCUUAAAGUCAGCGCGCCACAGGAUAUGCAGGCCUCG
apparent Kd [3]: 14.2 nM | apparent Kd [4]: 35.1 nM

CCAACCGUAGGAUAUUCCAAGUCCGACAUGAGGAUCACCCAUGUGUUUCUCUGCGAUUUAGGAGAAGGGCGGUUGG
apparent Kd [1]: 349 nM | apparent Kd [2]: 474 nM

UGGUUUAGUGUUAGGAUAUAAUCCGAAGUCAGCGAUUAGAAGGAACAUGAGGAUCACCCAUGUUUUAGAUAACC
apparent Kd [1]: 16 nM | apparent Kd [2]: 16.9 nM
